Activity calls are given as the source filed them.
Legend:
[1] = test system: Tyrosine-protein kinase ABL1 (Homo sapiens), P00519 [Q252H]; assay: Inhibition of recombinant human ABL Q252H mutant (27 to end residues) at 10 uM using EAIYAAPFAKKK as substrate measured after 40 mins in presence of [gamma33P]ATP by scintillation counting method
[2] = molecular target: AP2-associated protein kinase 1 (Homo sapiens) (UniProt Q2M2I8); assay: Inhibition of human AAK1 at 10 uM using peptide substrate measured after 120 mins in presence of [gamma33P]ATP by scintillation counting method
In short: (§1)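 Kinase panel of 422 kinases screened by Eurofins KinaseProfiler at a single test-compound concentration of 10 µM.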

[3] = test system: Receptor-type tyrosine-protein kinase FLT3 (Homo sapiens), P36888 [D835Y]; assay: Inhibition of recombinant human Flt3 D835Y mutant (564 to end residues) at 10 uM using EAIYAAPFAKKK as substrate measured after 40 mins in presence of [gamma33P]ATP by scintillation counting method
[4] = molecular target: Ephrin type-B receptor 1 (Homo sapiens) (UniProt P54762); assay: Inhibition of recombinant human EphB1 (564 to end residues) at 10 uM using KVEKIGEGTYGVVYK as substrate measured after 40 mins in presence of [gamma33P]ATP by scintillation counting method
[5] = test system: Tyrosine-protein kinase ABL1 (Homo sapiens), P00519 [T315I]; assay: Inhibition of recombinant human ABL T315I mutant (27 to end residues) at 10 uM using EAIYAAPFAKKK as substrate measured after 40 mins in presence of [gamma33P]ATP by scintillation counting method
[6] = molecular target: Bromodomain-containing protein 2 (Homo sapiens) (UniProt P25440); assay: Binding affinity to human partial length BRD2 bromodomain 1 long isoform (K71 to N194 residues) expressed in bacterial expression system at 1 uM by BROMOscan assay
In short: (§2)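 BROMOscan bromodomain cross-screen run by an outside service, compound at 1 µM against 32 recombinant bromodomains. Binding given as percent of control.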

[7] = molecular target: Vascular endothelial growth factor receptor 1 (Homo sapiens) (UniProt P17948); assay: Inhibition of recombinant human Flt1 (783 to end residues) at 10 uM using KKKSPGEYVNIEFG as substrate measured after 40 mins in presence of [gamma33P]ATP by scintillation counting method
[8] = molecular target: PI3K p110 delta/p85 alpha (Mus musculus) (UniProt P26450+O35904); assay: Inhibition of recombinant full-length mouse PI3K p110delta/p85alpha at 10 uM using phosphatidylinositol-4, 5-bisphosphate as substrate measured after 40 mins by HTRF assay; assay type: protein-complex assay
[9] = test system: Hepatocyte growth factor receptor (Homo sapiens), P08581 [D1228H]; assay: Inhibition of recombinant human MET A1209G/V1290L/D1246H mutant (974 to end residues) at 10 uM using KKKGQEEEYVFIE as substrate measured after 40 mins in presence of [gamma33P]ATP by scintillation counting method
[10] = molecular target: Mitogen-activated protein kinase kinase kinase 10 (Homo sapiens) (UniProt Q02779); assay: Inhibition of recombinant human MLK2 (1 to 449 residues) at 10 uM using myelin basic protein as substrate measured after 40 mins in presence of [gamma33P]ATP by scintillation counting method
[11] = molecular target: Serine/threonine-protein kinase 10 (Homo sapiens) (UniProt O94804); assay: Inhibition of recombinant human LOK (1 to 348 residues) at 10 uM using RLGRDKYKTLRQIRQ as substrate measured after 40 mins in presence of [gamma33P]ATP by scintillation counting method
[12] = molecular target: Proto-oncogene tyrosine-protein kinase receptor Ret (Homo sapiens) (UniProt P07949); assay: Inhibition of human Ret (658 to end residues) using KKKSPGEYVNIEFG as substrate measured after 40 mins in presence of [gamma33P]ATP by scintillation counting method; in short: as §1
[13] = molecular target: Mitogen-activated protein kinase kinase kinase 7 (Homo sapiens) (UniProt O43318); assay: Inhibition of human TAK1 (1 to 303 residues) using casein as substrate measured after 40 mins in presence of [gamma33P]ATP by scintillation counting method
Homo sapiens [14] = species: Homo sapiens; assay: Inhibition of recombinant full-length human PI3K p110alpha/p65alpha (1 to 571 residues) at 10 uM using phosphatidylinositol-4, 5-bisphosphate as substrate measured after 40 mins by HTRF assay
[15] = molecular target: Calcium/calmodulin-dependent protein kinase type 1D (Homo sapiens) (UniProt Q8IU85); assay: Inhibition of recombinant full-length human CaMK1delta at 10 uM using calmodulin as substrate measured after 40 mins in presence of [gamma33P]ATP by scintillation counting method
[16] = test system: Proto-oncogene tyrosine-protein kinase receptor Ret (Homo sapiens), P07949 [V804L]; assay: Inhibition of human Ret V804L mutant (658 to end residues) using KKKSPGEYVNIEFG as substrate measured after 40 mins in presence of [gamma33P]ATP by scintillation counting method; in short: as §1
[17] = molecular target: NT-3 growth factor receptor (Homo sapiens) (UniProt Q16288); assay: Inhibition of human TrkC (510 to end residues) using GEEPLYWSFPAKKK as substrate measured after 40 mins in presence of [gamma33P]ATP by scintillation counting method
Homo sapiens [18] = species: Homo sapiens; assay: Inhibition of recombinant human Mer H628Q/R794A mutant (557 to 882 residues) at 10 uM using GGMEDIYFEFMGGKKK as substrate measured after 40 mins in presence of [gamma33P]ATP by scintillation counting method
[19] = molecular target: cGMP-dependent protein kinase 2 (Homo sapiens) (UniProt Q13237); assay: Inhibition of recombinant full-length human PRKG2 at 10 uM using KKLRRTLSFAEPG as substrate measured after 40 mins in presence of [gamma33P]ATP by scintillation counting method
[20] = molecular target: Protein kinase C gamma type (Homo sapiens) (UniProt P05129); assay: Inhibition of recombinant full-length human PKCgamma at 10 uM using histone H1 as substrate measured after 40 mins in presence of [gamma33P]ATP by scintillation counting method
[21] = molecular target: Bromodomain-containing protein 9 (Homo sapiens) (UniProt Q9H8M2); assay: Binding affinity to human partial length BRD9 (R130 to V259 residues) expressed in bacterial expression system at 1 uM by BROMOscan assay; in short: as §2
[22] = molecular target: Tyrosine-protein kinase ABL1 (Homo sapiens) (UniProt P00519); assay: Inhibition of recombinant human ABL (27 to end residues) at 10 uM using EAIYAAPFAKKK as substrate measured after 40 mins in presence of [gamma33P]ATP by scintillation counting method
[23] = molecular target: Dual specificity protein kinase CLK3 (Homo sapiens) (UniProt P49761); assay: Inhibition of recombinant full-length human CLK3 at 10 uM using ERMRPRKRQGSVRRRV as substrate measured after 40 mins in presence of [gamma33P]ATP by scintillation counting method

Bromodomain-containing protein 2 (Homo sapiens), sequence (P25440 whole entry, looked up, the tested form may be a part, canonical isoform): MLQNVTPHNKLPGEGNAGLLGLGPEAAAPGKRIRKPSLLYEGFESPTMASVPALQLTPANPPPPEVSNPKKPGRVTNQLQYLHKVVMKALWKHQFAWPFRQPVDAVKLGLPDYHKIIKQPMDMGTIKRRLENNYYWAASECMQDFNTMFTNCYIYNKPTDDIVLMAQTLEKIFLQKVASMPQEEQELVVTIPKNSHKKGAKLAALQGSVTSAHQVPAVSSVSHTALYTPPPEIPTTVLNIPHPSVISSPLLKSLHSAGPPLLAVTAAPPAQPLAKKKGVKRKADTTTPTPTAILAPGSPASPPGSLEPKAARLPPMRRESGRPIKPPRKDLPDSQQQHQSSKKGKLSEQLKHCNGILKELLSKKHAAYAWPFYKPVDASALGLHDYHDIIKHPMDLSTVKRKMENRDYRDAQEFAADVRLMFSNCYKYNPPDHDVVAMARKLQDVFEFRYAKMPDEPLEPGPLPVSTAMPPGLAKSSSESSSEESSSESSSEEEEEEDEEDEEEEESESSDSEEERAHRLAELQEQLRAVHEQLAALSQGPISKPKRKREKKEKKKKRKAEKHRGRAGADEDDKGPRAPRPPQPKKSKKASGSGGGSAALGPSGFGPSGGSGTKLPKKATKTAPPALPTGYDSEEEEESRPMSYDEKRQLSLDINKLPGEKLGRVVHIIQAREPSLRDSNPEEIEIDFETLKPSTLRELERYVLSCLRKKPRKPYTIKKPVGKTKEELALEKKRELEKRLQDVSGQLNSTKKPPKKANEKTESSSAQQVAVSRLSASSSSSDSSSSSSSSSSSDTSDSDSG
Ephrin type-B receptor 1 (Homo sapiens), sequence (P54762 whole entry): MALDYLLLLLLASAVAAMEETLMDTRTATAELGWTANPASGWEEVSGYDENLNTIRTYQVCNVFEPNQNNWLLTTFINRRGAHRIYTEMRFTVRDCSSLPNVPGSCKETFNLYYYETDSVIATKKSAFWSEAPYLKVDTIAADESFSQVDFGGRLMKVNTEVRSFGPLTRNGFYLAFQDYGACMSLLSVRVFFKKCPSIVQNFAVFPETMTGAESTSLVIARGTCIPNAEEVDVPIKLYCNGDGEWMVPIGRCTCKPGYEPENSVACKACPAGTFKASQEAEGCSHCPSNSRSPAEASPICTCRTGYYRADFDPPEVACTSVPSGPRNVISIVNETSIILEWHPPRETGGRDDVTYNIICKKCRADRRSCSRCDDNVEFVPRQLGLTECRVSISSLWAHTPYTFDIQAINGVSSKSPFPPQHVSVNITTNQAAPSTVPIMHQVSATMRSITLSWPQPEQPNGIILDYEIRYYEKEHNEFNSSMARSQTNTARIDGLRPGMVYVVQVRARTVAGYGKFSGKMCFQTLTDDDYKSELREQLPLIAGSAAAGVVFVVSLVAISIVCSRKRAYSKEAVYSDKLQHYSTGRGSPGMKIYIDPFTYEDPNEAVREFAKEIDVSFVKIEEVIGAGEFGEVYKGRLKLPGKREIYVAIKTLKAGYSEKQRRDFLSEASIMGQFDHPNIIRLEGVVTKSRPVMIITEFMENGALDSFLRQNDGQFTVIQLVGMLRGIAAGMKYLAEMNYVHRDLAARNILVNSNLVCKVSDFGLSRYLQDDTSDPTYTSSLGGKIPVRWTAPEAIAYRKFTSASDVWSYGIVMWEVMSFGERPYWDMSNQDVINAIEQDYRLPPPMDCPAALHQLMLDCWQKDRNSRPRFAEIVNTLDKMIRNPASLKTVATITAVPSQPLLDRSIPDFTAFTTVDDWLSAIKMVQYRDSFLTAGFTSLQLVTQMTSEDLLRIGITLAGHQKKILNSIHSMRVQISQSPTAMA
Proto-oncogene tyrosine-protein kinase receptor Ret (Homo sapiens), sequence (P07949 whole entry, the tested form may be a part): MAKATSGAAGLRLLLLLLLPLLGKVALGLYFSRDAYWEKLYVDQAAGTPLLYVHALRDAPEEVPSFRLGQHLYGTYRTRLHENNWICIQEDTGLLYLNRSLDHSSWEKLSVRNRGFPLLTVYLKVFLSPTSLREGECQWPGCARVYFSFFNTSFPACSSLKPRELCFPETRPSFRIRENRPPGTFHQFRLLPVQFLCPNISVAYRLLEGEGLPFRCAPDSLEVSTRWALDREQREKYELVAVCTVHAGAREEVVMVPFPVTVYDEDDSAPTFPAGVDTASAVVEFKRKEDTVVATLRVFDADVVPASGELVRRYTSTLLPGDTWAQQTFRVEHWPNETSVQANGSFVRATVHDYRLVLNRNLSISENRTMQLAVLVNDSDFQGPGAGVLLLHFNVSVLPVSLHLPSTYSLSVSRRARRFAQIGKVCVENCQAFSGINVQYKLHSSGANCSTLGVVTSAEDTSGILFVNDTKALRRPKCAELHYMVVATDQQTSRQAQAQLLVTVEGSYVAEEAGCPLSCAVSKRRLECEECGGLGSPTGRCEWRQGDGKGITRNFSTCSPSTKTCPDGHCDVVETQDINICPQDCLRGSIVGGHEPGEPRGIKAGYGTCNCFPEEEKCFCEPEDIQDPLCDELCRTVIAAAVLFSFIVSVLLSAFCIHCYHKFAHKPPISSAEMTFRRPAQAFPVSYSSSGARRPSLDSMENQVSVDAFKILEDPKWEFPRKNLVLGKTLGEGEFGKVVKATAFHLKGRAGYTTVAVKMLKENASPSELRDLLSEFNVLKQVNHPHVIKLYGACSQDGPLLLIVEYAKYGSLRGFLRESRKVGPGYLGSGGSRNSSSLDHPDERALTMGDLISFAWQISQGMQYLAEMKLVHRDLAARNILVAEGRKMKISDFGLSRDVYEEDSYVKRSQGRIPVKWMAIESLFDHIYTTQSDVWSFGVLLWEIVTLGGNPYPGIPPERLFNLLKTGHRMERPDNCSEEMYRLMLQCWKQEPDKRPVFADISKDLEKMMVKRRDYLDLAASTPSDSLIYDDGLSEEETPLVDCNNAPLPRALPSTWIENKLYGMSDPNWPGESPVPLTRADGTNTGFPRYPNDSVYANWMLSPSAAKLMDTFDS
NT-3 growth factor receptor (Homo sapiens), sequence (Q16288 32-839 limits assumed): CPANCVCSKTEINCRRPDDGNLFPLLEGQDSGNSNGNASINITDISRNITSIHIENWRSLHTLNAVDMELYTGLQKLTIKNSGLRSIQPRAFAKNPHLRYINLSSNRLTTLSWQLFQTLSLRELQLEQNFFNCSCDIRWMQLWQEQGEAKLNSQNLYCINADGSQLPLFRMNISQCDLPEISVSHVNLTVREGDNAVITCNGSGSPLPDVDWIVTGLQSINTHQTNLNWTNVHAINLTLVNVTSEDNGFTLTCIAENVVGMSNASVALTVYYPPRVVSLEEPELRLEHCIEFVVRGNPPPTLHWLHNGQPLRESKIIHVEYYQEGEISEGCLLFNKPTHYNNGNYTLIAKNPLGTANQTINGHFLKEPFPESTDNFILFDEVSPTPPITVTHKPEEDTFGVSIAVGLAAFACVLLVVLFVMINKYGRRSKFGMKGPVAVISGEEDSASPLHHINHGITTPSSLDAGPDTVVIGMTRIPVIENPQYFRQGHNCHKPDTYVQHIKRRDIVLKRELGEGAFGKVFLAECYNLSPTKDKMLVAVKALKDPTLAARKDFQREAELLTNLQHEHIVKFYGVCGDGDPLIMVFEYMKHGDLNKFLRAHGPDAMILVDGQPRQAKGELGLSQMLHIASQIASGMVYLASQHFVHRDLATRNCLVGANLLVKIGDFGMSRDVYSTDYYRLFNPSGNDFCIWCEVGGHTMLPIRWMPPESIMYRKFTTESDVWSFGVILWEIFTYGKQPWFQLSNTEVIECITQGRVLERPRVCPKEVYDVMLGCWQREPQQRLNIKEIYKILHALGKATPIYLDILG
Bromodomain-containing protein 9 (Homo sapiens), sequence (Q9H8M2 whole entry, the tested form may be a part): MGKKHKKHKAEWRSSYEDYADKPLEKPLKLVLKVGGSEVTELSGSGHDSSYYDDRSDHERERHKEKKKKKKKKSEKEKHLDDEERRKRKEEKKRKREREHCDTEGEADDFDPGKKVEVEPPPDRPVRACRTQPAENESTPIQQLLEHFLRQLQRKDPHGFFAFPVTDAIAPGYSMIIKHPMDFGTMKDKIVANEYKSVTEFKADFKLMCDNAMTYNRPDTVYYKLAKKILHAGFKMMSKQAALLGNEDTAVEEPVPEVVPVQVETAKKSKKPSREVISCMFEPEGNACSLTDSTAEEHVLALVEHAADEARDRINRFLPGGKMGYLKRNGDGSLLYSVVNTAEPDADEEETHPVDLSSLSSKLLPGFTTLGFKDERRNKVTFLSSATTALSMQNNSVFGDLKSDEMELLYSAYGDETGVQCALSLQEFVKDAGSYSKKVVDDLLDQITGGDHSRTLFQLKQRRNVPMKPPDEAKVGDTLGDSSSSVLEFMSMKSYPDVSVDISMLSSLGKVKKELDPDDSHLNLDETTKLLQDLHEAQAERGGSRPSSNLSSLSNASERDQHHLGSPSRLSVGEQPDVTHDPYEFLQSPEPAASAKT
Proto-oncogene tyrosine-protein kinase receptor Ret (Homo sapiens), P07949 [V804L], sequence (P07949 whole entry V804L): as the sequence (P07949 whole entry, the tested form may be a part) above, with V804L counted along it
Mitogen-activated protein kinase kinase kinase 7 (Homo sapiens), sequence (O43318 whole entry, the tested form may be a part): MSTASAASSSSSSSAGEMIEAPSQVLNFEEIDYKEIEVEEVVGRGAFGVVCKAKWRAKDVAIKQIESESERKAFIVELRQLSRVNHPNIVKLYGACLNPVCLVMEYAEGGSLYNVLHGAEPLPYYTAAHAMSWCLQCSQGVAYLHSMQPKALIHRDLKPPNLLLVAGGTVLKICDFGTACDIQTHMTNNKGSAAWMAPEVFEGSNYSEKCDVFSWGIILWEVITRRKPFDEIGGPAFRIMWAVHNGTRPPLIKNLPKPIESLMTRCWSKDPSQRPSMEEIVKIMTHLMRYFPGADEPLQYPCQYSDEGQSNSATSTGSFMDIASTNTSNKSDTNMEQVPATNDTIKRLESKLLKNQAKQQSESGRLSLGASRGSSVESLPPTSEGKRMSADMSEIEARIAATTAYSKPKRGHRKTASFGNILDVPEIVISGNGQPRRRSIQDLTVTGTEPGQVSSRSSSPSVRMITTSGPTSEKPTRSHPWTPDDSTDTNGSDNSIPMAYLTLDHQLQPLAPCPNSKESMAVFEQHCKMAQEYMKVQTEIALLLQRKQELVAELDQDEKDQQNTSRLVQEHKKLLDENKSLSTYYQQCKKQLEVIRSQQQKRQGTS

CN1C[C@H](Nc2nc3cc[nH]c3c(=O)n2C)C[C@H](c2ccc3c(c2)OCCO3)C1
inactive: inhibition [1] | inhibition [2] | inhibition [3] | inhibition [4] | inhibition [5] | Activity [6] | inhibition [7] | inhibition [8] | inhibition [9] | inhibition [10] | inhibition [11] | inhibition [12] | inhibition [13] | inhibition (Homo sapiens [14]) | inhibition [15] | inhibition [16] | inhibition [17] | inhibition (Homo sapiens [18]) | inhibition [19] | inhibition [20] | Activity [21] | inhibition [22] | inhibition [23]
